One data set has as its system tubulin polymerization. The note with it: cited from earlier work.
The conditions of data set [1]: rats, i.p.; cited from earlier work.
The nature of data set [2]: Thermogravimetric analysis. It counts as physicochemical. Summed up:
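Thermogravimetric analysis of a 5.0 ± 0.5 mg sample in a ceramic pan under nitrogen at 2 bars. The sample was heated from 20°C to 350°C at 10°C/min to obtain the degradation temperature.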

In a further data set the test system is A375 cell line. The note with it: cited from earlier work.
A short description of data set [3]: Saturation solubility of EAPB0503 in solvents by HPLC. It counts as physicochemical. The conditions noted are these: for solubility: thermodynamic from solid. Summed up: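 Solvents, including purified water, were saturated with solid test compound and centrifuged at 5000 g for 5 min. The supernatant was quantified by HPLC on a C8 column using acetonitrile/2 mM ammonium formate pH 3 at 0.6 mL/min with a 12 min run. The column was held at 20°C and detection was by UV. Calibration used DMSO standards from 50–1000 μg/mL.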

Data set [4] in a line: Solubility screening of EAPB0503 in oils. Format: physicochemical. Summed up: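 5 mg of test compound was added to 1 g of pharmaceutical-grade oil ([…], castor, olive, soybean or sesame). Samples were magnetically stirred for 24 h at 20°C and then checked for complete solubilization.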
The conditions of data set [5]: cited from earlier work.
For data set [6] the following is noted: cited from earlier work. This is another data set of the same source.

These results are taken from article PMC5903019 (International Journal of Pharmaceutical Investigation, 2017).

≈ marks a conversion by molar mass, not a printed value. Where two headings read alike, the source gives them in different places. Some results are limits rather than exact numbers.

Regarding `CNc1nc2ccccc2n2c(-c3cccc(OC)c3)cnc12` [EAPB0503, 1-[3-methoxyphenyl]-N-methylimidazo [1,2-a] quinoxalin-4-amine], the “Inhibition of the tubulin polymerization” value in the data set on tubulin polymerization was “potent inhibition”. Further, the “Bioavailability after intraperitoneal administration” value in data set [1] is recorded as 35%. Moreover, the “Degradation temperature (TGA)” value in data set [2] came out at 347 °C. In addition, the “Degradation temperature onset (TGA)” value in data set [2] (onset) amounted to 210 °C. Also, the IC50 in the data set on A375 cell line (A375 cell line growth) is 200 nM. The “Fold increase activity compared to EAPB0203” value in the data set with A375 cell line (in vitro activity, human melanoma cell lines) is 9. In addition, the “Maximum concentration (solubility)” value in data set [3] (Purified water) is recorded as <0.1 mg/mL. In addition, the solubility in data set [3] (dimethyl sulfoxide, organic solvent or mixture) is 16.6 mg/mL (≈ 54.5 mM); in data set [3] (dimethylacetamide, organic solvent or mixture), 24.8 mg/mL (≈ 81.5 mM); in data set [3] (phosphate buffered saline, aqueous buffer), < 0.1 mg/mL; in data set [3] (purified water, water), < 0.1 mg/mL. Also, the “Solubility in Labrafac WL 139” value in data set [4] (Labrafac WL 139) is listed as “higher than 12 mg/g”. In data set [4] (Labrafac WL 1349 (semi-synthetic oil), oil or lipid, thermodynamic from solid), the solubility at 24 h is 12 mg/mL (≈ 39.4 mM). The “Concentration obtainable in vegetable oils” value in data set [4] (castor, olive, soybean and sesame oils) is ≤ 1000 µg/mL. Also, the “Solubilization in vegetable oils” value in data set [4] (castor, olive, soybean and sesame oils, 5 mg/mL, room temperature) is “not complete”.

In the case of `CC(=O)O[C@@]12CO[C@@H]1C[C@H](O)[C@@]1(C)C(=O)[C@H](O)C3=C(C)[C@@H](OC(=O)[C@H](O)[C@@H](NC(=O)OC(C)(C)C)c4ccccc4)C[C@@](O)([C@@H](OC(=O)c4ccccc4)[C@H]21)C3(C)C` [docetaxel], in data set [5] (encapsulated in LNC), the “Drug loading in LNC” value is on record as 2 mg/mL.

`COc1cc([C@@H]2c3cc4c(cc3[C@@H](O[C@@H]3O[C@@H]5CO[C@@H](C)O[C@H]5[C@H](O)[C@H]3O)[C@H]3COC(=O)[C@H]23)OCO4)cc(OC)c1O` [etoposide]: the Water solubility in data set [6] is 0.978 mg/mL. In addition, in data set [5] (formulated in LNC), the “Drug efficiency (encapsulation) in LNC” value is listed as 56.7 ± 21.3% and the “Drug loading in LNC” value is 6.5 ± 3.0 mg/g.

Regarding `CC(=O)O[C@H]1C(=O)[C@@]2(C)[C@H]([C@H](OC(=O)c3ccccc3)[C@]3(O)C[C@H](OC(=O)[C@H](O)[C@@H](NC(=O)c4ccccc4)c4ccccc4)C(C)=C1C3(C)C)[C@]1(OC(C)=O)CO[C@@H]1C[C@@H]2O` [paclitaxel], in data set [5] (encapsulated in LNC), the “Drug loading in LNC” value was 4 mg/mL.
